KCNK9 inh – blocks the human KCNK9 two-pore domain potassium channel | 1.2% of 310,000 active | B-score at 10 µM | HEK293 KCNK9, FluxOR thallium flux fluorescence; hits give low values | Q9NPC2;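 active = ratio B-score over 3 SD below the library mean, with starting fluorescence within 5 SD of its mean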;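 note: negative B-score means less thallium flux so channel inhibition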
hERG protect – compounds protecting human hERG from proarrhythmic drug block | AID 1511 | 0.51% of 310,000 active | CHO-hERG, FluxOR thallium flux, dofetilide IC70 present | activation (rescue from dofetilide block), less the hit threshold, % at 10 µM | Q12809;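 active = activation above the mean of controls blocked by dofetilide plus 5 SD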;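 note: thallium influx through hERG after potassium depolarization seen as dye fluorescence rise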
KCNQ1 act – human KCNQ1 channel potentiation or activation; P51787; CHO-K1 KCNQ1, thallium flux FluxOR fluorescence; hits give high values; B-score at 10 µM; 0.35% of 310,000 active; AID 2648;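 active = fluorescence ratio B-score, a plate-corrected score, at least three library SD, with initial intensity B-score within 5 SD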
Target sequence (P51787 whole entry, looked up): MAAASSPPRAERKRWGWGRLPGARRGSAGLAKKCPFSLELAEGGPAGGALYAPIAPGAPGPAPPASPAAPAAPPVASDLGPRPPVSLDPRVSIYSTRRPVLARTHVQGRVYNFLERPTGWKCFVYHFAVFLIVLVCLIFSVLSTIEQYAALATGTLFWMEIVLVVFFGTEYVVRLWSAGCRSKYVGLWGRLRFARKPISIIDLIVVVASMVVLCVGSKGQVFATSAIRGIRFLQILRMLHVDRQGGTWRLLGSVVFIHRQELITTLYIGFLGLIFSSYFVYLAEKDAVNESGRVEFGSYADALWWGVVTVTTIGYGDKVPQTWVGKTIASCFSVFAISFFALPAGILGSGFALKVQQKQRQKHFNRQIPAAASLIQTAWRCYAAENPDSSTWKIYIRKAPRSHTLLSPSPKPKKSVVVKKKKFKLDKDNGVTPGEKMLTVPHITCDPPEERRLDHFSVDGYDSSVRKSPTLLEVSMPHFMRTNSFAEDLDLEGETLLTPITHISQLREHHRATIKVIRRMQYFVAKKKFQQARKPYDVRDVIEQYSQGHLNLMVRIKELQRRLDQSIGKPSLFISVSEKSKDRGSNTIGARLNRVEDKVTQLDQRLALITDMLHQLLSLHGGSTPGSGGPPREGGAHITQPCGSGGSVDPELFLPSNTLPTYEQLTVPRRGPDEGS
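Material: CHO-K1 cells stably expressing KCNQ1. Medium: assay buffer for compound exposure, DMSO matched across wells. Reagent: K+/Tl+ depolarizing stimulus. Compound dosing: single-concentration screen. Times: 37 °C overnight plating, 90-min dark dye load, 20-min compound pretreatment. Technique: FluxOR Tl+ flux fluorescence.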
Kir21 block – inhibitors of mouse Kir2.1 inward-rectifier potassium channel | B-score at 10 µM | 0.85% of 310,000 active | AID 1672 | HEK293-Kir2.1, FluxOR thallium flux fluorescence; hits give low values;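 active = fluorescence ratio B-score at or below minus 3 SD of library scores, with starting-brightness B-score within 2 SD, cut at about -4.2 in these data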;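 note: channel flux triggered by added potassium and thallium sulfate stimulus; B-score of peak minus minimum fluorescence over baseline after thallium stimulus; more negative B-score means stronger Kir2.1 block with less thallium influx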
KCNK3 block – human KCNK3 channel inhibition, primary screen. O14649. CHO-KCNK3 thallium flux, FluxOR fluorescence; hits give low values. B-score at 10 µM. 0.84% of 340,000 active. AID 602410;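 active = B-score under library mean minus 4 SD, starting fluorescence ratio at most library mean plus 5 SD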;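 note: more negative B-score means stronger inhibition of thallium flux through KCNK3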
KCNQ1 inh – blocks the human KCNQ1 potassium channel | B-score at 10 µM | 1.3% of 310,000 active | CHO-K1 KCNQ1, FluxOR thallium flux fluorescence; hits give high values;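 active = compounds whose thallium flux B-score, printed positive for inhibition, exceeds three library SD while starting fluorescence stays within three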;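 note: channel opened by potassium depolarization with thallium stimulus after 20 min compound exposure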
KCNK9 inh conf – confirmation of human KCNK9 potassium channel inhibitors. shares compounds with KCNK9 inh. HEK293 KCNK9 cells, FluxOR thallium flux fluorescence. inhibition, % at 10 µM. 43% of 4,900 active. AID 492992;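 active = thallium signal inhibited by more than 5 SD of the compound-free buffer control wells, on both duplicate plates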
Kir2-1 spec – selectivity of KCNK9 modulators against mouse Kir2.1; Kir2.1 cells, FluxOR thallium flux fluorescence; shares compounds with KCNK9 inh; 4% of 4,900 active; inhibition, % at 10 µM;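 active = thallium signal drop more than 5 SD beyond the mean of the no-compound control wells, seen in both duplicate plates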;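 note: signal is fluorescence rise after thallium addition divided by baseline fluorescence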
KCNK9 uninduced – second check of KCNK9 modulator effects in non-induced HEK293 cells; shares compounds with KCNK9 inh; FluxOR thallium flux; inhibition, % at 10 µM; 40% of 4,900 active; AID 492997;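 active = thallium signal drop beyond 5 SD of the untreated control mean, on both duplicate plates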
KCNK3 inh conf – human KCNK3 channel inhibition, confirmation assay; ratio percent of control, % at 10 µM; CHO-KCNK3 thallium flux, FluxOR fluorescence; 0% buffer, 100% carvedilol maximal block; shares compounds with KCNK3 block; 99% of 2,400 active; AID 651638;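 active = ratio percent of control, averaged over triplicates, above buffer control mean plus 5 SD, cut at about 64% in these data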;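 note: ratio is the fluorescence rise from min to max over baseline after thallium stimulus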
KCNK3 noninduced – counter-screen for KCNK3 inhibitors: effect in non-induced cells; thallium flux ratio (lower = more inhibition) at 10 µM; shares compounds with KCNK3 block; 40% of 2,400 active; non-induced KCNK3 parental cells, FluxOR thallium flux; hits give low values;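 active = thallium flux ratio, averaged over three wells, more than 5 SD below the buffer control mean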;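 note: host cells are CHO cells without KCNK3 induction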
Each line names hits and unclear results; the compound was inactive in the other large screens (follow-up assays come after a bar, where shown). Rows were chosen to be rich in hits. Some 3.8% of all compounds tested hit in one or more screens of this group.

CCN(CC)S(=O)(=O)c1cc(C(=O)N2CCc3ccccc32)ccc1Cl	none | KCNK9 inh conf inactive | Kir2-1 spec inactive | KCNK9 uninduced inactive
CC(C)CC(C(=O)O)N1C(=O)C2C3C=CC(C2C1=O)C1C(=O)N(C(CC(C)C)C(=O)O)C(=O)C31 (stereo not drawn)	none
CCOc1ccccc1N1CCN(C(=O)C2CSC3(C)CCC(=O)N23)CC1 (stereo not drawn)	none (no result: KCNK9 inh, hERG protect, KCNQ1 act, Kir21 block, KCNQ1 inh)
Cc1cc(Cl)c(OCCOCCN2CCCCC2)c(Br)c1	none
Cc1ccc(NS(=O)(=O)c2cc(C(=O)NCCSc3ccc(C)cc3)ccc2C)cc1	none | KCNK9 inh conf inactive | Kir2-1 spec inactive | KCNK9 uninduced inactive
COc1ccc(CN2CCCC(C(=O)c3cccc(OC(C)C)c3)C2)cc1Cn1cccn1 (stereo not drawn)	none | KCNK9 inh conf inactive | Kir2-1 spec inactive | KCNK9 uninduced inactive
CCOC(=O)C1=C(C)N(CCCC(=O)O)C(=O)NC1c1cccs1 (stereo not drawn)	none
O=C(NCC1CCCO1)/C(=C/c1cn(-c2ccccc2)nc1-c1cccnc1)NC(=O)c1ccccc1 (stereo not drawn)	none
COc1cccc(OC)c1C(=O)Nc1cccc(-c2nc3ccccc3[nH]2)c1	KCNK9 inh -13, KCNK3 block -9.9 | KCNK9 inh conf 40% | Kir2-1 spec inactive | KCNK9 uninduced inactive | KCNK3 inh conf 133 | KCNK3 noninduced 0.12
CCOC(=O)c1cc(-c2ccccc2)sc1NC(=O)CSc1nnnn1C	KCNK9 inh -9.6, KCNK3 block -11 | KCNK9 inh conf 54% | Kir2-1 spec inactive | KCNK9 uninduced 32% | KCNK3 inh conf 104 | KCNK3 noninduced inactive
CC(=O)c1ccccc1NC(=O)c1cc(S(=O)(=O)N2CCOCC2)ccc1N1CCCC1	none (no result: KCNK9 inh, hERG protect, KCNQ1 act, Kir21 block, KCNQ1 inh)
CCN(C(=O)c1c(-c2ccccc2Cl)noc1C)C1CCCCC1	KCNK9 inh -9.1, KCNK3 block -12 | KCNK9 inh conf 50% | Kir2-1 spec inactive | KCNK9 uninduced 33% | KCNK3 inh conf 107 | KCNK3 noninduced inactive
CCOc1ccc(S(=O)(=O)NCCN2CCOCC2)c2ccccc12	none
Cc1ccc(NC(=O)c2cccc3c2C(=O)N(C2CCCCC2)C3)cc1	KCNK9 inh -9.6, KCNK3 block -9.4 | KCNK9 inh conf 32% | Kir2-1 spec inactive | KCNK9 uninduced 26% | KCNK3 inh conf 117 | KCNK3 noninduced inactive
Nc1sc(-c2ccccc2)cc1C(=O)N/N=C/c1ccc(Cl)cc1	KCNK9 inh -14 | KCNK9 inh conf 52.0% | Kir2-1 spec inactive | KCNK9 uninduced 38.5% | KCNK3 inh conf 122.7 | KCNK3 noninduced inactive
Fc1ccc(C(CCCn2nnc(-c3cccnc3)n2)c2ccc(F)cc2)cc1	KCNK9 inh -12, KCNK3 block -15, KCNQ1 inh 15 | KCNK9 inh conf 55% | Kir2-1 spec inactive | KCNK9 uninduced 38% | KCNK3 inh conf 148 | KCNK3 noninduced inactive
COc1ccc(-c2cccc(NC(=O)c3cccs3)c2)nn1	KCNK9 inh -9.1, KCNK3 block -10 | KCNK9 inh conf 35% | Kir2-1 spec inactive | KCNK9 uninduced inactive | KCNK3 inh conf 96 | KCNK3 noninduced inactive
COc1cc(NC(=O)CN2C(=O)COc3ccc(S(=O)(=O)N4CCCC4)cc32)cc(OC)c1	KCNK9 inh -11, KCNK3 block -11 | KCNK9 inh conf 52% | Kir2-1 spec inactive | KCNK9 uninduced 30% | KCNK3 inh conf 105 | KCNK3 noninduced inactive
O=C(Oc1ccc(C(=S)N2CCOCC2)cc1Br)c1cc(Cl)ccc1Cl	KCNK9 inh -13.7, KCNK3 block -9.41 | KCNK9 inh conf 48.5% | Kir2-1 spec inactive | KCNK9 uninduced 35.0% | KCNK3 inh conf 99.0 | KCNK3 noninduced inactive
COc1ccc(C(=O)C2CCCN(C(=O)c3ccc(CSC)o3)C2)cc1F (stereo not drawn)	none | KCNK9 inh conf inactive | Kir2-1 spec inactive | KCNK9 uninduced inactive
CC(C)(C)n1nnnc1C(c1ccncc1)N1CCN(c2ccc(O)cc2)CC1 (stereo not drawn)	none
Cc1ccc(CN2CCCN(Cc3cc(C)ccc3C)S2(=O)=O)cc1	KCNK9 inh -15.5, KCNK3 block -9.75 | KCNK9 inh conf 62.5% | Kir2-1 spec inactive | KCNK9 uninduced 37.0% | KCNK3 inh conf inactive | KCNK3 noninduced inactive
CC(CC(=O)Nc1cccc(Cl)c1)c1ccccc1 (stereo not drawn)	none
CC(C)c1ccc(OC(=O)c2cccc(S(=O)(=O)N3CCN(C)CC3)c2)cc1	none | KCNK9 inh conf inactive | Kir2-1 spec inactive | KCNK9 uninduced inactive
CCOc1ccc(N(C)c2ccc(/C=C3/SC(=S)NC3=O)cc2)cc1	none
O=C(C/C=N/OCc1ccc(Cl)cc1Cl)c1ccc(Cl)cc1	KCNK9 inh -14.9, KCNK3 block -8.99 | KCNK9 inh conf 43.0% | Kir2-1 spec inactive | KCNK9 uninduced 43.0% | KCNK3 inh conf 93.0 | KCNK3 noninduced 0.15
COC(=O)c1ccc(CSc2nc(-c3ccco3)cc(C(F)(F)F)n2)o1	KCNK9 inh -11 | KCNK9 inh conf 38% | Kir2-1 spec inactive | KCNK9 uninduced 45% | KCNK3 inh conf 115 | KCNK3 noninduced 0.15
CCOc1ccccc1NC(=O)c1cccc2c1C(=O)N(C1CCCCC1)C2	KCNK9 inh -9.1, KCNK3 block -11 | KCNK9 inh conf 38% | Kir2-1 spec inactive | KCNK9 uninduced 33% | KCNK3 inh conf 100 | KCNK3 noninduced inactive
CCc1ccc(NC(=O)c2sccc2-n2cccc2)cc1	KCNK9 inh -8.62, KCNK3 block -11.7 | KCNK9 inh conf 59.0% | Kir2-1 spec inactive | KCNK9 uninduced 40.5% | KCNK3 inh conf 100.0 | KCNK3 noninduced 0.153
O=C(C1CC(=O)N(C2CCCCC2)C1)N1CCN(c2cccc(C(F)(F)F)c2)CC1 (stereo not drawn)	none
Cc1ccc(C)c(CN2CCCN(Cc3cc(C)ccc3C)S2(=O)=O)c1	KCNK9 inh -18.8, KCNK3 block -10.7 | KCNK9 inh conf 75.5% | Kir2-1 spec inactive | KCNK9 uninduced 41.0% | KCNK3 inh conf 87.0 | KCNK3 noninduced inactive
COc1ccc(N2C(=O)CC(N3CCN(S(=O)(=O)c4c(C)cc(C)cc4C)CC3)C2=O)cc1 (stereo not drawn)	none (no result: KCNK9 inh, hERG protect, KCNQ1 act, Kir21 block, KCNQ1 inh)
Cc1ccc(NC(=O)CN(c2ccc(Cl)cc2)S(=O)(=O)c2cc([N+](=O)[O-])ccc2Cl)c(C)c1	KCNK9 inh -13.6, KCNK3 block -14.9 | KCNK9 inh conf 62.5% | Kir2-1 spec inactive | KCNK9 uninduced 36.5% | KCNK3 inh conf 115.3 | KCNK3 noninduced inactive
COc1ccccc1OCCSc1nnnn1-c1ccc(C)cc1	none | KCNK9 inh conf inactive | Kir2-1 spec inactive | KCNK9 uninduced inactive
O=C(NNC(=O)c1cc(-c2ccc(Cl)cc2)nc2ccccc12)c1csc(N2CCOCC2)n1	KCNK9 inh -10.3, KCNK3 block -9 | KCNK9 inh conf 28.5% | Kir2-1 spec inactive | KCNK9 uninduced inactive | KCNK3 inh conf 79.7 | KCNK3 noninduced inactive

Screening data deposited in PubChem by Johns Hopkins Ion Channel Center.
